Measurements taken from ChEMBL document CHEMBL3425484, “Novel N-benzenesulfonyl sophocarpinol derivatives as coxsackie B virus inhibitors” (ACS Med Chem Lett, 2015).

Legend:
[1] = Selectivity index, ratio of TC50 for african green monkey Vero cells to IC50 for Coxsackievirus B1 infected in african green monkey Vero cells; type: toxicity, cell-based; details: read-out: Selectivity Index
How it was run: (§1)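 SI is calculated as TC50 (50% inhibition of Vero cell growth) divided by IC50 (50% inhibition of the respective CVB subtype's growth, from the CPE assay in Vero cells, ribavirin as positive control).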

Coxsackievirus [2] = experiment: Antiviral activity against Coxsackievirus B2 infected in african green monkey Vero cells assessed as reduction in viral-induced cytopathic effect; type: functional, organism-based
How it was run: (§2)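 Vero (African green monkey kidney) cells were infected with the CVB subtype and scored by viral cytopathogenic effect (CPE) reduction, with ribavirin as the positive control. IC50 is the concentration that inhibits CVB growth by 50%.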

Coxsackievirus [3] = experiment: Antiviral activity against Coxsackievirus B3 infected in african green monkey Vero cells assessed as reduction in viral-induced cytopathic effect; type: functional, organism-based; how it was run: as §2
[4] = Selectivity index, ratio of TC50 for african green monkey Vero cells to IC50 for Coxsackievirus B2 infected in african green monkey Vero cells; type: toxicity, cell-based; details: read-out: Selectivity Index; how it was run: as §1
Coxsackievirus [5] = experiment: Antiviral activity against Coxsackievirus B5 infected in african green monkey Vero cells assessed as reduction in viral-induced cytopathic effect; type: functional, organism-based; how it was run: as §2
[6] = Cytotoxicity against african green monkey Vero cells assessed as inhibition of cell growth after 24 hrs by CPE assay; type: cell-based; details: chlorocebus sabaeus, read-out: TC50
Coxsackievirus [7] = experiment: Antiviral activity against Coxsackievirus B1 infected in african green monkey Vero cells assessed as reduction in viral-induced cytopathic effect; type: functional, organism-based; how it was run: as §2
[8] = Selectivity index, ratio of TC50 for african green monkey Vero cells to IC50 for Coxsackievirus B6 infected in african green monkey Vero cells; type: toxicity, cell-based; details: read-out: Selectivity Index; how it was run: as §1
[9] = Selectivity index, ratio of TC50 for african green monkey Vero cells to IC50 for Coxsackievirus B5 infected in african green monkey Vero cells; type: toxicity, cell-based; details: read-out: Selectivity Index; how it was run: as §1
[10] = Selectivity index, ratio of TC50 for african green monkey Vero cells to IC50 for Coxsackievirus B3 infected in african green monkey Vero cells; type: toxicity, cell-based; details: read-out: Selectivity Index; how it was run: as §1
Coxsackievirus [11] = experiment: Antiviral activity against Coxsackievirus B6 infected in african green monkey Vero cells assessed as reduction in viral-induced cytopathic effect; type: functional, organism-based; how it was run: as §2

SMILES	selectivity ratio [1]	IC50 (Coxsackievirus [2]) [nM]	IC50 (Coxsackievirus [3]) [nM]	selectivity ratio [4]	IC50 (Coxsackievirus [5]) [nM]	CC50 at 24 h [6] [nM]	IC50 (Coxsackievirus [7]) [nM]	selectivity ratio [8]	selectivity ratio [9]	selectivity ratio [10]	IC50 (Coxsackievirus [11]) [nM]
COC(=O)C/C=C\[C@@H]1[C@H]2CCCN3CCC[C@@H](CN1S(=O)(=O)c1cccc(C#N)c1)[C@@H]23	188	12600	3070	38.9	10500	543000	2600	174	46.7	177	2810
O=[N+]([O-])c1ccccc1S(=O)(=O)N1C[C@@H]2CCCN3CCC[C@@H]([C@H]23)[C@H]1/C=C\CCO	116	1440	2310	117	3630	354000	1460	276	46.8	153	620
